From ChEMBL document CHEMBL5678818, “Discovery of potent SOS1 inhibitors that block RAS activation via disruption of the RAS-SOS1 interaction” (Proc Natl Acad Sci U S A, 2019)

Key:
[1] = target: Maternal embryonic leucine zipper kinase (Homo sapiens) (UniProt Q14680); experiment: Inhibition of MELK (unknown origin) assessed as residual activity at 1000 nM by KINOMEscan analysis relative to control
[2] = target: Tyrosine-protein kinase JAK1 (Homo sapiens) (UniProt P23458); experiment: Inhibition of JAK1 JH1 catalytic domain (unknown origin) assessed as residual activity at 1000 nM by KINOMEscan analysis relative to control
[3] = target: Cyclin-dependent kinase 8 (Homo sapiens) (UniProt P49336); experiment: Inhibition of CDK8 (unknown origin) assessed as residual activity at 1000 nM by KINOMEscan analysis relative to control
[4] = target: Receptor-type tyrosine-protein kinase FLT3 (Homo sapiens) (UniProt P36888); experiment: Inhibition of autoinhibited FLT3 (unknown origin) assessed as residual activity at 1000 nM by KINOMEscan analysis relative to control
[5] = target: T1, Serine/threonine-protein kinase NLK (Homo sapiens) (UniProt Q9UBE8); experiment: Inhibition of NLK (unknown origin) assessed as residual activity at 1000 nM by KINOMEscan analysis relative to control
T1 sequence (whole entry): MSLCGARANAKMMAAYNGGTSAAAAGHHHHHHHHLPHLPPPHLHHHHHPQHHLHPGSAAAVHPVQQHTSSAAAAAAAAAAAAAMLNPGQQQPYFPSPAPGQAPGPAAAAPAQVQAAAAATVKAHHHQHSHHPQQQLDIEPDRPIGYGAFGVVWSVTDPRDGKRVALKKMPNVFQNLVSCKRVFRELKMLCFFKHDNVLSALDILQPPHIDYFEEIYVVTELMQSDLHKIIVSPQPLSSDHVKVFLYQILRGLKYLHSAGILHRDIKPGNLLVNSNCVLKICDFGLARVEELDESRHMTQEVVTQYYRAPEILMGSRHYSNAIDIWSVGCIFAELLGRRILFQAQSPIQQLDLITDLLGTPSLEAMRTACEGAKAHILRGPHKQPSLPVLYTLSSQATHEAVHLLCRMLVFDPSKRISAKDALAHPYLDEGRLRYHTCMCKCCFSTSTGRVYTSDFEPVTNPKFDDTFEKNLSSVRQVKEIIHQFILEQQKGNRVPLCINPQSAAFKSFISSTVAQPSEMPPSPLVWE

[6] = target: Mitogen-activated protein kinase kinase kinase 9 (Homo sapiens) (UniProt P80192); experiment: Inhibition of MLK1 (unknown origin) assessed as residual activity at 1000 nM by KINOMEscan analysis relative to control
NCI-H358 = experiment: Antiproliferative activity against human NCI-H358 cells assessed as inhibition of cell viability incubated for 72 hrs by Cell Titer Glo assay; assay type: functional, cell-based; settings: NCI-H358, 72 h
In short: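 NCI-H358 cells (KRAS G12C mutant) were sourced from ATCC.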

[7] = target: T2, Interleukin-1 receptor-associated kinase 4 (Homo sapiens) (UniProt Q9NWZ3); experiment: Inhibition of IRAK4 (unknown origin) assessed as residual activity at 1000 nM by KINOMEscan analysis relative to control
T2 sequence (whole entry): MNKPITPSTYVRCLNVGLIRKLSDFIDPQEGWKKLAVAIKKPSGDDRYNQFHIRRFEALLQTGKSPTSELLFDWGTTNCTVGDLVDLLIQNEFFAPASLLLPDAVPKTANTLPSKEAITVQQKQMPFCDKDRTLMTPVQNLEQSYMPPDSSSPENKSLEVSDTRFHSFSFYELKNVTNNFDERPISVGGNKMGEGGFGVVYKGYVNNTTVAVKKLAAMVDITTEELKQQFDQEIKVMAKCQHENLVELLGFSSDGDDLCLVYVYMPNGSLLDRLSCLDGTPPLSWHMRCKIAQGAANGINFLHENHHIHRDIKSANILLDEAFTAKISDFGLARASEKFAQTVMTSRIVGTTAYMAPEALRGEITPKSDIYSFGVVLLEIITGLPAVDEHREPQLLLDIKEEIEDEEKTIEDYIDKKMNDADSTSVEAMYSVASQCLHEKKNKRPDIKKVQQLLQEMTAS

[8] = target: Protein kinase C theta type (Homo sapiens) (UniProt Q04759); experiment: Inhibition of PRKCQ (unknown origin) assessed as residual activity at 1000 nM by KINOMEscan analysis relative to control
[9] = target: Dual specificity testis-specific protein kinase 1 (Homo sapiens) (UniProt Q15569); experiment: Inhibition of TESK1 (unknown origin) assessed as residual activity at 1000 nM by KINOMEscan analysis relative to control
[10] = target: T3, MAP/microtubule affinity-regulating kinase 4 (Homo sapiens) (UniProt Q96L34); experiment: Inhibition of MARK4 (unknown origin) assessed as residual activity at 1000 nM by KINOMEscan analysis relative to control
T3 sequence (whole entry): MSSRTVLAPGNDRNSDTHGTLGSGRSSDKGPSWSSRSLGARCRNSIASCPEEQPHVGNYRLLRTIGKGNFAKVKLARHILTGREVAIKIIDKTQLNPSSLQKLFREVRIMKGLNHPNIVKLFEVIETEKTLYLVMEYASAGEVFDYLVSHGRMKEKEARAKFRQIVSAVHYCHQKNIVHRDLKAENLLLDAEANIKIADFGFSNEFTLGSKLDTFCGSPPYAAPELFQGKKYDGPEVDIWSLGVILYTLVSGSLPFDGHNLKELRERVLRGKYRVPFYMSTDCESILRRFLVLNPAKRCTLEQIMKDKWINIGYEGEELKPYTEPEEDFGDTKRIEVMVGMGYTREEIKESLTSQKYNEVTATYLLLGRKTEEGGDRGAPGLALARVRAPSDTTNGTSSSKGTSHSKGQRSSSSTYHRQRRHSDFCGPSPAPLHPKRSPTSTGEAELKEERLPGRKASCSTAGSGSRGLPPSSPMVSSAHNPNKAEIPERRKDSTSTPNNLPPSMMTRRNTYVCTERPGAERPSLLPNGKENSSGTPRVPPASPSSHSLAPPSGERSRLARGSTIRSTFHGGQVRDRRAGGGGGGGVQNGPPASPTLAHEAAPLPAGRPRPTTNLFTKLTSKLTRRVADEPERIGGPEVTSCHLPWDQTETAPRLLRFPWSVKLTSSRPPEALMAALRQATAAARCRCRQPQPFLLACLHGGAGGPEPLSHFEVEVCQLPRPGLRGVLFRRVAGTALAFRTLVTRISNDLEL

Maternal embryonic leucine zipper kinase (Homo sapiens), sequence (Q14680 whole entry, looked up, the tested form may be a part): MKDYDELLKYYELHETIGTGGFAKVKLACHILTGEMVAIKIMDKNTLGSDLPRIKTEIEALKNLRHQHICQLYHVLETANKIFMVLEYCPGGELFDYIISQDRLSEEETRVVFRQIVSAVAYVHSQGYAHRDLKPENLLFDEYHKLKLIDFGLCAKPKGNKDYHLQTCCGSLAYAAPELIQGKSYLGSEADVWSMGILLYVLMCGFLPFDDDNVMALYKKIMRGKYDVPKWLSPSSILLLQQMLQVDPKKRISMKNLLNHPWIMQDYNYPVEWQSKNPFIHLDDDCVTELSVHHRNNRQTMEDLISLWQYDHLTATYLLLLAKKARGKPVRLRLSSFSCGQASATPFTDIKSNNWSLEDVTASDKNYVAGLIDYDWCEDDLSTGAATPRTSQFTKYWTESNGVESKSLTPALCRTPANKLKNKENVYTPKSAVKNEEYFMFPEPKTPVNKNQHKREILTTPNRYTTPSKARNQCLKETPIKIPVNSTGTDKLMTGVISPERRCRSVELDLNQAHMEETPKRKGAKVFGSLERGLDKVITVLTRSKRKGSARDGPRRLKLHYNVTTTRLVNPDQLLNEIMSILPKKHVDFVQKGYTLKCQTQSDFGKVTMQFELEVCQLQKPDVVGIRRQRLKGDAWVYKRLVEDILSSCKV
Tyrosine-protein kinase JAK1 (Homo sapiens), sequence (P23458 whole entry, the tested form may be a part): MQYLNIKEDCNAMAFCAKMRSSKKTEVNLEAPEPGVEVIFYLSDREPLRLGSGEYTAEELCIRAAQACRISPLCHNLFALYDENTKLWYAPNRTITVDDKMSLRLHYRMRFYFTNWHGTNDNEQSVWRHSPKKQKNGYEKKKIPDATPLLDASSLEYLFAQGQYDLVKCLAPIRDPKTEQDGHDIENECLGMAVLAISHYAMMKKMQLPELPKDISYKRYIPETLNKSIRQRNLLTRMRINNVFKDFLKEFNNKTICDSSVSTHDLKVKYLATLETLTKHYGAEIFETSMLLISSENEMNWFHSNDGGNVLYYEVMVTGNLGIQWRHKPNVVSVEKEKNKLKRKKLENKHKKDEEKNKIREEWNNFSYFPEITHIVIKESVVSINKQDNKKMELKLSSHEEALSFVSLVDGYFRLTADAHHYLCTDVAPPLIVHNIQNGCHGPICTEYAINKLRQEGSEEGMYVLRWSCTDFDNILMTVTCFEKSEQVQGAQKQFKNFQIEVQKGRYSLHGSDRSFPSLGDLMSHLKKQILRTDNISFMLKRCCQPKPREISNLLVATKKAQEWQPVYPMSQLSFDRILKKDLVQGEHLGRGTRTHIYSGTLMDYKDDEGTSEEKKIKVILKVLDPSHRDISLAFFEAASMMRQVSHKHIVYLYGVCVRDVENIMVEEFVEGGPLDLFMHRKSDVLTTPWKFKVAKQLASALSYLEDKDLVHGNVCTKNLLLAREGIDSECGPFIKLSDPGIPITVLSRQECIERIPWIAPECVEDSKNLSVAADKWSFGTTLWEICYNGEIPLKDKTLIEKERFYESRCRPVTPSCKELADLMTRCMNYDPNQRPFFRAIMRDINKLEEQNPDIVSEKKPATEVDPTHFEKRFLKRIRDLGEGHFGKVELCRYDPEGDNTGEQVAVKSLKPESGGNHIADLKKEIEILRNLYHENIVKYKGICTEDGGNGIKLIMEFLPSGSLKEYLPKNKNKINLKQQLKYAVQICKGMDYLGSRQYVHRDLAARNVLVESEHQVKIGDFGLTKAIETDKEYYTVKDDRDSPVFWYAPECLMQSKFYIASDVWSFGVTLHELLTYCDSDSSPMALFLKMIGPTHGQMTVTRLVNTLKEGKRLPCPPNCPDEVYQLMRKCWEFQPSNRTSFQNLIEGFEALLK
Receptor-type tyrosine-protein kinase FLT3 (Homo sapiens), sequence (P36888 whole entry): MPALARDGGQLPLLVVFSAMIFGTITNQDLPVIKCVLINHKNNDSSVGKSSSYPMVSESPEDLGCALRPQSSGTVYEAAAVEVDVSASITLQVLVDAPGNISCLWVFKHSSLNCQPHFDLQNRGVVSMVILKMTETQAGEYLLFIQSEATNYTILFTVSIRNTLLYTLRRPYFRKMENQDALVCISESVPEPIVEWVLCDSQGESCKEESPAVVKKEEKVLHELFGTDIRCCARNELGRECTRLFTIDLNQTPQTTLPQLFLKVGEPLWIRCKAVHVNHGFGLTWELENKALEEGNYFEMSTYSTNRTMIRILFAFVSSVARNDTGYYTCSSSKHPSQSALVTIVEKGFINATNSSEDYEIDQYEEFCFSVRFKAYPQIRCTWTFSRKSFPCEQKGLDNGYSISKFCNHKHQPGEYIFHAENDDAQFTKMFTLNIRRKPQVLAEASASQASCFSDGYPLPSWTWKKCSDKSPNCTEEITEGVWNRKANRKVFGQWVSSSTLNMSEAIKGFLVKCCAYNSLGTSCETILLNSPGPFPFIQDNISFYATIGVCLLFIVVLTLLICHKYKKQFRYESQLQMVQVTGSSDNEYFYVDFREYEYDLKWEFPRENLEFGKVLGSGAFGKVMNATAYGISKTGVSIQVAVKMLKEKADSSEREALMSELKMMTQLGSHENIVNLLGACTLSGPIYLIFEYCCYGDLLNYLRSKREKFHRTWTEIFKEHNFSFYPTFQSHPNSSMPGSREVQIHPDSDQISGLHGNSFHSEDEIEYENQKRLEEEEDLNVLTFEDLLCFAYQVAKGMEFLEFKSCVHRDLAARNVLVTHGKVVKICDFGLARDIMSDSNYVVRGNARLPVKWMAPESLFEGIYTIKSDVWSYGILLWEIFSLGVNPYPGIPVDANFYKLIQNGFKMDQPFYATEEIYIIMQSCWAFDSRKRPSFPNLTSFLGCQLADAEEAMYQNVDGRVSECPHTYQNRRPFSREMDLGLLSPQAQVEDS
Mitogen-activated protein kinase kinase kinase 9 (Homo sapiens), sequence (P80192 whole entry, looked up): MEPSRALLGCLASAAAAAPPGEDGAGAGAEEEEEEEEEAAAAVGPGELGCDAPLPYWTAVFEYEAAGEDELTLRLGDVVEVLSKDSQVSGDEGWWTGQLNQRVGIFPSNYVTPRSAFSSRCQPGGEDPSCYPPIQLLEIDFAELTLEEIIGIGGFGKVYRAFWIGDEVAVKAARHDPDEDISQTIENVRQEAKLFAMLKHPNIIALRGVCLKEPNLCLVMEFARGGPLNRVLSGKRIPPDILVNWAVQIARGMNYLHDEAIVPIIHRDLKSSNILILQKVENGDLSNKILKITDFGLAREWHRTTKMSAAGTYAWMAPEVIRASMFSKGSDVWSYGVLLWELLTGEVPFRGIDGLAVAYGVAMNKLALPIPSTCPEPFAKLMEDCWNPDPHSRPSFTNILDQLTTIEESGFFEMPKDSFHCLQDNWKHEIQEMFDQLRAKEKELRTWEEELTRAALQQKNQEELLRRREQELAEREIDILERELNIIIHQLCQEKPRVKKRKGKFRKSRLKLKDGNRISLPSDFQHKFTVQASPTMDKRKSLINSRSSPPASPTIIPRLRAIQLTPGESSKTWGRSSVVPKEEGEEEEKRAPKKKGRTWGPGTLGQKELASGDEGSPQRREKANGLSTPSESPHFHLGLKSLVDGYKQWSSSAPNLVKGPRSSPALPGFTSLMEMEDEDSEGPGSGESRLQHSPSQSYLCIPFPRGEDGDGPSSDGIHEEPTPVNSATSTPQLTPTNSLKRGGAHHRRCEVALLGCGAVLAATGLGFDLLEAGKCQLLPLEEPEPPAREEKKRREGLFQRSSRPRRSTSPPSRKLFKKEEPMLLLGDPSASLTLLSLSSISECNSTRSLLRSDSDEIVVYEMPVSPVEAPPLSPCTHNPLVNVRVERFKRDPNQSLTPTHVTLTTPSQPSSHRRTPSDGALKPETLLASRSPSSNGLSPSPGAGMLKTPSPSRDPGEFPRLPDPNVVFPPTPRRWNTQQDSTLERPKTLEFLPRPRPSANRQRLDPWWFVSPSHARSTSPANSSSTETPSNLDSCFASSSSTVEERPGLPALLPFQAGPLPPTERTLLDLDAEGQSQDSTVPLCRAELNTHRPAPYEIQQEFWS
Dual specificity testis-specific protein kinase 1 (Homo sapiens), sequence (Q15569 whole entry, looked up): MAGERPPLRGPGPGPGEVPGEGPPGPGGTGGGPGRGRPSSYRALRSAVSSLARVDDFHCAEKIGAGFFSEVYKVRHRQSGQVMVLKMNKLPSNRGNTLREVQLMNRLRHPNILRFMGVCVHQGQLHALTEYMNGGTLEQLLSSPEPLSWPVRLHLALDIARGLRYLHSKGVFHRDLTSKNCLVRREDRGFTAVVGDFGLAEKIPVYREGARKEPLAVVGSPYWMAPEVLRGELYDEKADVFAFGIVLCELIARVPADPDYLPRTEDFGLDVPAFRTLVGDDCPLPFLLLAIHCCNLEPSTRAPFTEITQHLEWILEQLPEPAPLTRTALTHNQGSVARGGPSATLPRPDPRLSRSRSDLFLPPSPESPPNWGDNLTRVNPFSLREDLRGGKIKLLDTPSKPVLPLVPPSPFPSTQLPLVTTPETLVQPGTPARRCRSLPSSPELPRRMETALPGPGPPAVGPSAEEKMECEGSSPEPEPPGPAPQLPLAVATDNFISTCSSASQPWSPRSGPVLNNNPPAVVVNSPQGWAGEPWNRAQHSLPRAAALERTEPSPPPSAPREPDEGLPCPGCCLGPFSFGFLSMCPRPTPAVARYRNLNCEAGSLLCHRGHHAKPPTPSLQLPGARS
Cyclin-dependent kinase 8 (Homo sapiens), sequence (P49336 whole entry): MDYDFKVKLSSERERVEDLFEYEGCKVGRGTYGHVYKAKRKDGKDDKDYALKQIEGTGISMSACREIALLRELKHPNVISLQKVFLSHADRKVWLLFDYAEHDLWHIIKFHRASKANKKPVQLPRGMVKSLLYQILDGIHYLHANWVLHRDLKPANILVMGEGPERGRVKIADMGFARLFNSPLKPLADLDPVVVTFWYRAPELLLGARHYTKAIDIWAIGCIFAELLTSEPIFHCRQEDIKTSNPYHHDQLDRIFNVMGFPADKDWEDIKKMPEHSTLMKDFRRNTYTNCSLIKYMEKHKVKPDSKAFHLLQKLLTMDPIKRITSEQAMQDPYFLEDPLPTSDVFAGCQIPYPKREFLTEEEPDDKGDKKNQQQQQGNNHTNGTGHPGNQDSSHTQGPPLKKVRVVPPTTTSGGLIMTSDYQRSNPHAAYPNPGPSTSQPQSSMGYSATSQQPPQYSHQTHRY

Compound	Activity [1]	Activity [2]	Activity [3]	Activity [4]	Activity [5]	Activity [6]	IC50 (NCI-H358)	Activity [7]	Activity [8]	Activity [9]	Activity [10]
COc1cc2nc(C)nc(N[C@H](C)c3cccc(-c4cn[nH]c4)c3)c2cc1OC	91%	100%	91%	100%	54%	84%	13.6 µM	59%	84%	100%	88%
CNCc1ccccc1-c1csc([C@@H](C)Nc2nc(C)nc3cc(OC)c(OC)cc23)c1 [BAY-293]	–	–	–	–	–	–	3.48 µM	–	–	–	–
COc1cc2ncnc(N[C@H](C)c3cccc4ccccc34)c2cc1OC	71%	87%	93%	87%	86%	100%	–	83%	100%	96%	66%
